The species named for assay [1] is Homo sapiens. Description: Selectivity for human histamine H4 receptor over human histamine H1 receptor by radioligand displacement assay.
Assay [2] deals with T1, Histamine H4 receptor (Homo sapiens, UniProt Q9H3N8). Kind of assay: Agonist activity at human histamine H4 receptor expressed in Sf9 cells coexpressing RGS19 protein by steady-state GTPase assay. The class given is functional. The procedure, abridged:
(§1)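 Sf9 membranes (10-20 μg protein/tube), washed and resuspended in 10 mM Tris-HCl pH 7.4. H2R as hH2R-GsαS fusion; H3R coexpressed with Giα2, Gβ1γ2, RGS4; H4R as hH4R-RGS19 fusion with Giα2, Gβ1γ2. Buffer: 50 mM Tris/HCl pH 7.4, MgCl2 (H2R 1.0 mM; H3R/H4R 5.0 mM), 100 μM EDTA, 100 μM ATP, 100 nM GTP, 100 μM AppNHp, creatine phosphate/kinase, 0.2% BSA; H4R plus 100 mM NaCl.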

Assay [3] concerns the target T1, Histamine H4 receptor. Description: Agonist activity at human histamine H4 receptor expressed in Sf9 cell membrane coexpressing RGS19 protein by steady-state GTPase assay. It counts as functional. The procedure, abridged:
as §1

Assay [4] has as its target T2, Histamine H1 receptor (Homo sapiens, UniProt P35367). Description: Antagonist activity at human histamine H1 receptor expressed in Sf9 cells coexpressing RGS4 by steady-state GTPase assay. It counts as functional. Put shortly: (§2)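 Antagonist-mode steady-state GTPase assay in Sf9 membranes: H1R coexpressed with RGS4; H2R as GsαS fusion; H3R coexpressed with Giα2/Gβ1γ2/RGS4; H4R as RGS19 fusion with Giα2/Gβ1γ2. […] MgCl2: H1R/H2R 1.0 mM, H3R/H4R 5.0 mM; H4R plus 100 mM NaCl. [γ-32P]GTP hydrolysis measured over 20 min at 25 °C. pKB from nonlinear sigmoidal fits; duplicate runs.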

Assay [5] deals with T3, Histamine H3 receptor (Homo sapiens, UniProt Q9Y5N1). Kind of assay: Antagonist activity at human histamine H3 receptor expressed in Sf9 cells coexpressing Gialpha-2-Gbeta-1-gamma-2 and RGS4 proteins protein by steady-state GTPase assay. It counts as functional. Put shortly: as §2
Assay [6] addresses T2, Histamine H1 receptor. Kind of assay: Displacement of [3H]mepyramine from human histamine H1 receptor expressed in Sf9 cells. The procedure, abridged:
(§3)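 Competition binding on Sf9 membranes in 12.5 mM MgCl2, 1 mM EDTA, 75 mM Tris/HCl pH 7.4. Protein per tube: 50 μg (H1R, H3R), 120 μg (H4R), 250 μg (H2R). […] 60 min at 25 °C with shaking; PEI-treated GF/C filtration, cold washes, scintillation counting; one-site fits, duplicates.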
On the technique in general: In a radioligand displacement assay an active substance lowers the binding of a labelled ligand.

The target in assay [7] is T4, Histamine H2 receptor (Homo sapiens, UniProt P25021). Description: Antagonist activity at human histamine H2 receptor expressed in Sf9 cells coexpressing GsalphaS protein by steady-state GTPase assay. It counts as functional. Put shortly: as §2
For assay [8], the species on record is Homo sapiens. Description: Selectivity for human histamine H4 receptor over human histamine H2 receptor by radioligand displacement assay.
The target of assay [9] is T1, Histamine H4 receptor. Description: Displacement of [3H]histamine from human histamine H4 receptor expressed in Sf9 cells. Put shortly:
as §3

Assay [10] deals with T3, Histamine H3 receptor. Kind of assay: Displacement of [3H]N-alpah-methylhistamine from human histamine H3 receptor expressed in Sf9 cells. The procedure, abridged:
as §3

The target in assay [11] is T4, Histamine H2 receptor. Kind of assay: Displacement of [3H]tiotidine from human histamine H2 receptor expressed in Sf9 cells. The procedure, abridged: as §3
For assay [12], the species on record is Homo sapiens. Description: Selectivity for human histamine H4 receptor over human histamine H3 receptor by steady-state GTPase assay.

T1 sequence (Q9H3N8 whole entry, the tested form may be a part): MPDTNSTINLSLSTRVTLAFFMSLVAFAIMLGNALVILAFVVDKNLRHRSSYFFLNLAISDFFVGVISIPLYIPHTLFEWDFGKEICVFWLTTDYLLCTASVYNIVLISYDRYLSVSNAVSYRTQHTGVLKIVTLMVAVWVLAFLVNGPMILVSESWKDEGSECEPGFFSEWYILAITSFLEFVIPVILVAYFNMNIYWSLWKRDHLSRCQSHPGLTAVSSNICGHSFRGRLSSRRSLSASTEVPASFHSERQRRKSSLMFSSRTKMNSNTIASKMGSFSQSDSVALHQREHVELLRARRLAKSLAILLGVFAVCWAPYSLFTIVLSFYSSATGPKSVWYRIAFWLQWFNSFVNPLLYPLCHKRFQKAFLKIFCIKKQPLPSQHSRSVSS
T2 sequence (P35367 whole entry, the tested form may be a part): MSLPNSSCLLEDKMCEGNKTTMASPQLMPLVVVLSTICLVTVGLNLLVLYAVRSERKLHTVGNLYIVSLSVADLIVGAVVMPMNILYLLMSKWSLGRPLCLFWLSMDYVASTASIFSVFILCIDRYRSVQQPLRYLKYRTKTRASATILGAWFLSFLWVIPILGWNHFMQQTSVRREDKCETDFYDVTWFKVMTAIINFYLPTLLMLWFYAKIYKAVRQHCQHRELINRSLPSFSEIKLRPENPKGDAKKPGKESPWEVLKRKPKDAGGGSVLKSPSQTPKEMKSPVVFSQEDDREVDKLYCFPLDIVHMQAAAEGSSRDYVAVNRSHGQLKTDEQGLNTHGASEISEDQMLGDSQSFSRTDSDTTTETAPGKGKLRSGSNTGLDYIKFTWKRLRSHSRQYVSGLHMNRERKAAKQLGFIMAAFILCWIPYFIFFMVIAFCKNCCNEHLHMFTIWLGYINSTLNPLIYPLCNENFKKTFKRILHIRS
T4 sequence (P25021 whole entry): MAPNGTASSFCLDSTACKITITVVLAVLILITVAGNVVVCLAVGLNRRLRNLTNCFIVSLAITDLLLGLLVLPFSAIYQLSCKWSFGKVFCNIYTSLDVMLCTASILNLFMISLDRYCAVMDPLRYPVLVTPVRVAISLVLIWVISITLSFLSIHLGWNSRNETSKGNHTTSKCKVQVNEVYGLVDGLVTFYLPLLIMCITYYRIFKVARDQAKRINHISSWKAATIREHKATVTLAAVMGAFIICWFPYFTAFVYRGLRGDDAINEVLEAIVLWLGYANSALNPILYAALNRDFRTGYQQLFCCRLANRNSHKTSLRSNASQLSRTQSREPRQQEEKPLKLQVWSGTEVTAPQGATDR
T3 sequence (Q9Y5N1 whole entry): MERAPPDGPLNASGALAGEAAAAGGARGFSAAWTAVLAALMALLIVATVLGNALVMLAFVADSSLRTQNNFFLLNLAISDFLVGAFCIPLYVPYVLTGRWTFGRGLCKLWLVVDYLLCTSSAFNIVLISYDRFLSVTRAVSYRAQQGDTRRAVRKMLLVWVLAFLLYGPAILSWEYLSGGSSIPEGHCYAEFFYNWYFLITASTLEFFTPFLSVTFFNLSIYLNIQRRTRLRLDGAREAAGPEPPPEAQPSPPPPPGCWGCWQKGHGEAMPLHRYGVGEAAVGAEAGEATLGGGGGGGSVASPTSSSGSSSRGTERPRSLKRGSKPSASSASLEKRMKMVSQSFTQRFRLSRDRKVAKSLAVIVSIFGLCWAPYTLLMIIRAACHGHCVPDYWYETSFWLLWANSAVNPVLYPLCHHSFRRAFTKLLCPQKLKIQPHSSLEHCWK

For orientation: EC50 means the concentration needed to bring the measured effect to its halfway point. Lower therefore signals higher potency in that assay. The term pKb denotes −log10 of the Kb, conventionally taken in molar units. A higher pKb goes with a low Kb. The Ki is the equilibrium dissociation constant of an inhibitor or competing ligand from its target. As to `N#C/N=C(/NCCCCc1c[nH]cn1)NCCSc1ccccc1`, the Selectivity ratio in the assay listed under Homo sapiens [1] came out at 450; in the assay listed under Homo sapiens [8], 70; in the assay filed under Homo sapiens [12], 30. In addition, at Histamine H4 receptor [2], the EC50 is 33.9 nM. Moreover, on Histamine H4 receptor [3], the Activity is over 10 nM. Also, the pKb was under 5 at Histamine H1 receptor [4], 6 at Histamine H3 receptor [5] and under 5 at Histamine H2 receptor [7]. For the same molecule, the Ki at Histamine H1 receptor [6] is 25700 nM; on Histamine H4 receptor [9] it was 57.5 nM; at Histamine H3 receptor [10], 525 nM; at Histamine H2 receptor [11] it was 4070 nM.

The values above are taken from ChEMBL document CHEMBL1154326 (J Med Chem, 2009).
